Reference: ChEMBL document CHEMBL1140995, “Synthesis and biological evaluation of aminomethylphenol derivatives as inhibitors of the murine GABA transporters mGAT1-mGAT4” (Eur J Med Chem, 2008)
pIC50: −log10 of the molar value.

Tests used:
GABA transporter 4 = target: T1, GABA transporter 4 (Mus musculus, UniProt P31650); assay: Inhibition of [3H]GABA uptake at mouse GAT4 expressed in HEK cells; format: cell-based, HEK293
T1 sequence (P31650 whole entry): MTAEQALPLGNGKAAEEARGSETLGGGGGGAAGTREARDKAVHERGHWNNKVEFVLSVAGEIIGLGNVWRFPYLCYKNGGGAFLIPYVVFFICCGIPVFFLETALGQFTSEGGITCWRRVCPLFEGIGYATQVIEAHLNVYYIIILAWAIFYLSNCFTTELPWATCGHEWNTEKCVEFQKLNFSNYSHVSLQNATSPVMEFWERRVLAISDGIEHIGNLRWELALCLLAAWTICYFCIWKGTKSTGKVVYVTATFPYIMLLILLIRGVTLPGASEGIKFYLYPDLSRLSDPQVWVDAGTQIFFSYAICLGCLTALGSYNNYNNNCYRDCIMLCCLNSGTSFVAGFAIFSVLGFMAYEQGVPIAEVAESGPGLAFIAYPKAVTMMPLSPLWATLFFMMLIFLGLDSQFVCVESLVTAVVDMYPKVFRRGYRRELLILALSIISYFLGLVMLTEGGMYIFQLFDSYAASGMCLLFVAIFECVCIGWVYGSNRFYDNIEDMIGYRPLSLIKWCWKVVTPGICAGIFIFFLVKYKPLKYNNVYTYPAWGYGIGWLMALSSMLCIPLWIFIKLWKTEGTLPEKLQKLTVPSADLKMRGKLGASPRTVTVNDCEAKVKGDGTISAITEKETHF

GABA transporter 2 = target: T2, GABA transporter 2 (Mus musculus, UniProt P31651); assay: Inhibition of [3H]GABA uptake at mouse GAT2 expressed in HEK cells; format: cell-based, HEK293
T2 sequence (P31651 whole entry): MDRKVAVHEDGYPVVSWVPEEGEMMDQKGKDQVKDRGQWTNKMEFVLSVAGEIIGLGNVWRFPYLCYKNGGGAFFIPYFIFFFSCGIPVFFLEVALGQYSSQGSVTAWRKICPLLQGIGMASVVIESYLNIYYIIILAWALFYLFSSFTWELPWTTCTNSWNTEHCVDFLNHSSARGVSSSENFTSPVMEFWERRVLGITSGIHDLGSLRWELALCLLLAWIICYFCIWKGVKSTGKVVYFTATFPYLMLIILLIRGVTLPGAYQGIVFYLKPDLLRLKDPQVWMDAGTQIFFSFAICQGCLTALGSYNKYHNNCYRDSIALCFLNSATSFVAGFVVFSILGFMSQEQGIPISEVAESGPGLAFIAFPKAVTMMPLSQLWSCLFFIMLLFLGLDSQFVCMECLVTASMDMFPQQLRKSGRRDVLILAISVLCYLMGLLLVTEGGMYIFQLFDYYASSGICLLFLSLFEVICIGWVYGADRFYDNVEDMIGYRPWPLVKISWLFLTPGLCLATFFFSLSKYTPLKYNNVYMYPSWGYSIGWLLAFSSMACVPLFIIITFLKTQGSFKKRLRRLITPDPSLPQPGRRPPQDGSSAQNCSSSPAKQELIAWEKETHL
Procedure, shortened: (§1)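 Stable mGAT2-HEK cells were trypsinized, PBS-washed, and suspended in Krebs-Tris pH 7.2 at about 200,000 cells/well. Cells were preincubated 25 min at 37 °C with compound (1% DMSO), then exposed to 20 nM [³H]GABA plus 20 nM unlabeled GABA for 10 min.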

GABA transporter 3 = target: T3, GABA transporter 3 (Mus musculus, UniProt P31649); assay: Inhibition of [3H]GABA uptake at mouse GAT3 expressed in HEK cells; format: cell-based, HEK293; settings: for IC50: read-out: pIC50 (converted)
T3 sequence (P31649 whole entry): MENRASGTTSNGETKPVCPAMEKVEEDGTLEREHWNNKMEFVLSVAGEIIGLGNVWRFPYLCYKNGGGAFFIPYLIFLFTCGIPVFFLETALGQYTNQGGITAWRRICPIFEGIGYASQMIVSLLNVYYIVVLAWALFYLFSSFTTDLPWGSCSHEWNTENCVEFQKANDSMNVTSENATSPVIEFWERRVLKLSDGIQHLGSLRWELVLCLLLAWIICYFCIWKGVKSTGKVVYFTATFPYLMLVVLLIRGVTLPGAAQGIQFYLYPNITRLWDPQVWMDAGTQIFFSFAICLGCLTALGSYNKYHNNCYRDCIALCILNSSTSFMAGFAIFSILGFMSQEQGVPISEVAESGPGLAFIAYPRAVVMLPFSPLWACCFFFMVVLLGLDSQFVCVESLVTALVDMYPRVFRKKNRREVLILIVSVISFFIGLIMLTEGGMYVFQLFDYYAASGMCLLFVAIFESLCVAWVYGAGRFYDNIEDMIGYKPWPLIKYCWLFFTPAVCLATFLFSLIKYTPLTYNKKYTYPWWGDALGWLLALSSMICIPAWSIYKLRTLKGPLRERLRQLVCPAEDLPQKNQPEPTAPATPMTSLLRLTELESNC

[1] = target: Sodium- and chloride-dependent GABA transporter 1 (Mus musculus, UniProt P31648); assay: Inhibition of [3H]GABA uptake at mouse GAT1 expressed in HEK cells; format: cell-based, HEK293
[2] = target: T4, GABA transporter 2 (Mus musculus) (UniProt P31651); assay: Inhibition of [3H]GABA uptake at mouse GAT2 expressed in HEK cells assessed as remaining [3H]GABA uptake at 100 uM relative to control; format: cell-based; settings: HEK293; procedure, shortened: as §1
T4 sequence (whole entry): T2 sequence (P31651 whole entry)

[3] = target: T5, GABA transporter 4 (Mus musculus) (UniProt P31650); assay: Inhibition of [3H]GABA uptake at mouse GAT4 expressed in HEK cells assessed as remaining [3H]GABA uptake at 100 uM relative to control; format: cell-based; settings: HEK293
T5 sequence (whole entry): T1 sequence (P31650 whole entry)
Procedure, shortened: (§2)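 Stably transfected HEK cells were trypsinized, washed in PBS, and resuspended in Krebs-Tris buffer pH 7.2 at about 100,000 cells/well. They were pre-equilibrated 25 min at 37 °C with compound in 1% DMSO, then given 8 nM [³H]GABA plus 32 nM unlabeled GABA for 4 min.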

[4] = target: T6, GABA transporter 3 (Mus musculus) (UniProt P31649); assay: Inhibition of [3H]GABA uptake at mouse GAT3 expressed in HEK cells assessed as remaining [3H]GABA uptake at 100 uM relative to control; format: cell-based; settings: HEK293; procedure, shortened: as §2
T6 sequence (whole entry): T3 sequence (P31649 whole entry)

[5] = target: Sodium- and chloride-dependent GABA transporter 1 (Mus musculus) (UniProt P31648); assay: Inhibition of [3H]GABA uptake at mouse GAT1 expressed in HEK cells assessed as remaining [3H]GABA uptake at 100 uM relative to control; format: cell-based; settings: HEK293; procedure, shortened: as §2

| Compound | pIC50 (GABA transporter 4) | pIC50 (GABA transporter 2) | IC50 (GABA transporter 3) | pIC50 [1] | Activity [2] | Activity [3] | Activity [4] | Activity [5] | pIC50 (GABA transporter 3; read-out: IC50) |
| --- | --- | --- | --- | --- | --- | --- | --- | --- | --- |
| COc1ccc(C(OCCNCc2cccc(O)c2)(c2ccc(OC)cc2)c2ccc(OC)cc2)cc1 | 5.11 | 4.89 | 9.55 µM | 4.36 |  |  |  |  |  |
| Cc1ccsc1C(=CCCN1CCC[C@@H](C(=O)O)C1)c1sccc1C [TIAGABINE] |  |  |  | 6.88 | 52% | 73% | 64% |  |  |
| CCCCCCCCCCCCNCc1ccccc1O | 4.20 | 4.54 | 18.6 µM | 4.23 |  |  |  |  |  |
| COc1ccc(C(OCCNCc2c(F)cc(F)c(O)c2F)(c2ccc(OC)cc2)c2ccc(OC)cc2)cc1 |  |  |  |  | 89% | 64% | 56% | 87% |  |
| Oc1cccc(CNCCC(c2ccccc2)c2ccccc2)c1 | 4.30 | 4.32 | 38 µM | 4.06 |  |  |  |  |  |
| CCCCCCCCCCCCNCc1ccc(OC)c(O)c1 | 5.06 | 4.90 | 2.69 µM | 4.91 |  |  |  |  |  |
| COc1ccc(C(OCCNCc2ccc(OC)c(O)c2)(c2ccc(OC)cc2)c2ccc(OC)cc2)cc1 | 4.84 | 4.68 | 8.91 µM | 4.59 |  |  |  |  |  |
| Oc1c(F)cc(CNCCC=C(c2ccccc2)c2ccccc2)cc1F |  |  |  |  | 82% | 76% | 66% | 70% |  |
| O=C(O)C1=CCCNC1 [GUVACINE] | 4.59 | 3.31 | 25.7 µM | 4.87 |  |  |  |  |  |

The remaining lines, values ahead:

| pIC50 (GABA transporter 4) | pIC50 (GABA transporter 2) | IC50 (GABA transporter 3) | pIC50 [1] | Activity [2] | Activity [3] | Activity [4] | Activity [5] | pIC50 (GABA transporter 3; read-out: IC50) | Compound |
| --- | --- | --- | --- | --- | --- | --- | --- | --- | --- |
| 4.83 | 4.84 | 7.76 µM | 4.48 |  |  |  |  |  | Oc1ccccc1CNCCC=C(c1ccccc1)c1ccccc1 |
|  |  |  |  | 56% |  |  |  |  | COc1ccc(C(OCCN2CCC[C@H](C(=O)O)C2)(c2ccc(OC)cc2)c2ccc(OC)cc2)cc1 |
| 4.68 | 4.75 | 7.94 µM | 4.54 |  |  |  |  |  | Oc1cccc(CNCCC=C(c2ccccc2)c2ccccc2)c1 |
| 4.60 | 4.74 | 24.5 µM | 4.28 |  |  |  |  |  | Oc1ccccc1CNCCC(c1ccccc1)c1ccccc1 |
| 3.07 | 3.20 | 240 µM | 6.83 |  |  |  |  |  | O=C(O)C1=CCCN(CCON=C(c2ccccc2)c2ccccc2)C1 |
| 4.79 | 4.93 | 8.32 µM | 4.57 |  |  |  |  |  | COc1ccc(C(OCCNCc2ccccc2O)(c2ccc(OC)cc2)c2ccc(OC)cc2)cc1 |
| 4.60 | 4.82 | 5.62 µM | 4.68 |  |  |  |  |  | CCCCCCCCCCCCNCc1cccc(O)c1 |
|  |  |  |  | 64% | 67% | 51% | 59% |  | COc1ccc(C(OCCNCc2cc(F)c(O)c(F)c2)(c2ccc(OC)cc2)c2ccc(OC)cc2)cc1 |
| 4.64 | 4.71 | 12 µM | 4.73 |  |  |  |  |  | COc1ccc(CNCCC=C(c2ccccc2)c2ccccc2)cc1O |
|  |  |  | 4.07 | 54% | 82% |  |  | 4.99 | COc1ccc(C(OCCNCc2ccc(F)c(O)c2F)(c2ccc(OC)cc2)c2ccc(OC)cc2)cc1 |
| 3.56 | 3.43 | 195 µM | 6.16 |  |  |  |  |  | O=C(O)C1CCCN(CCC=C(c2ccccc2)c2ccccc2)C1 (configuration not stated) |
